Measurements published in ChEMBL document CHEMBL1221273, “Addressing time-dependent CYP 3A4 inhibition observed in a novel series of substituted amino propanamide renin inhibitors, a case study” (Bioorg Med Chem Lett, 2010).

Assays:
CYP3A4 [1] = target: T1, CYP3A4 (Homo sapiens, UniProt P08684); test: Ratio of IC50 for human CYP3A4 without preincubation to IC50 for human CYP3A4 preincubated for 30 mins; details: read-out: Ratio IC50
Method in brief: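 Human liver microsomes (0.25 mg/mL) were preincubated 0 or 30 min at 37 °C with compound (0.03–200 µM) and 1 mM NADPH in 125 mM phosphate buffer. Testosterone (500 µM) was then added for 15 min at 37 °C. Reactions were quenched with acetonitrile and 6β-hydroxytestosterone was measured by HPLC-MS/MS. IC50s were determined under each condition, and the shift is the ratio of the 0-min to the 30-min IC50.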

CYP3A4 [2] = target: T1, CYP3A4; test: Inhibition of CYP3A4 in human liver microsome at 3 uM; format: ADME; details: liver microsomes
Canis familiaris = test: Volume of distribution at steady state in Beagle dog at 3 mg/kg, po; format: ADME, organism-based, Canis lupus familiaris; set-up: dose 3 mg/kg, route oral; details: in vivo
[3] = Metabolic stability in human liver microsome assessed as compound remaining at 50 uM after 1 hr; format: ADME; details: liver microsomes, read-out: Stability
Cytochrome P450 3A4 [4] = target: T2, Cytochrome P450 3A4 (Homo sapiens, UniProt P08684); test: (§1) Inhibition of CYP3A4 in human liver microsome; format: ADME, microsomes
T2 sequence (P08684 whole entry): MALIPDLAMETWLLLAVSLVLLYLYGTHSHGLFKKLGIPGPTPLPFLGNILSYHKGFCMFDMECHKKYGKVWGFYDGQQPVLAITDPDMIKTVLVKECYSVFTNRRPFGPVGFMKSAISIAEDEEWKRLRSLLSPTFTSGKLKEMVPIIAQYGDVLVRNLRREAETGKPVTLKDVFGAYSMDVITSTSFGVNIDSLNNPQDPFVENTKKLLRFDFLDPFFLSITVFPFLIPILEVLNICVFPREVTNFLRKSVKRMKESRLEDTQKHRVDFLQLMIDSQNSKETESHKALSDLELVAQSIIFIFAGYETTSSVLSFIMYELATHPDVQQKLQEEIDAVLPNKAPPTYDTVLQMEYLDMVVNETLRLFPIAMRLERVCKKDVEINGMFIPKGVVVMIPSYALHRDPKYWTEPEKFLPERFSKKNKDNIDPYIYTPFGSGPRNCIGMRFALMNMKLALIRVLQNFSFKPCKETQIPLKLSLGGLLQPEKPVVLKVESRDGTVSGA
Method in brief: (§2)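 Human liver microsomes (0.25 mg/mL) pre-incubated 0 or 30 min at 37 °C with test compound (0.03–200 µM range as printed) and 1 mM NADPH in 125 mM phosphate buffer. Testosterone (500uM) then added as CYP3A substrate, 15 min further at 37 °C. Quenched with acetonitrile, centrifuged, and 6b-hydroxytestosterone formation read by HPLC-MS/MS. IC50 averaged over at least two replicates.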

CYP3A4 [5] = target: T1, CYP3A4; test: as §1; format: ADME, microsomes; details: human, liver microsomes; method in brief: as §2
Rattus norvegicus [6] = test: Antihypertensive activity in double transgenic rat hypertensive model assessed as reduction in blood pressure at 1 mg/kg, po; format: functional
Rattus norvegicus [7] = test: Volume of distribution at steady state in Sprague-Dawley rat at 30 mg/kg, po; format: ADME, organism-based; set-up: dose 30 mg/kg, route oral; details: in vivo
[8] = Half life in Sprague-Dawley rat at 30 mg/kg, po; format: ADME, organism-based; set-up: dose 30 mg/kg, route oral; details: in vivo
[9] = Oral bioavailability in Sprague-Dawley rat at 30 mg/kg; format: ADME, organism-based; details: in vivo
[10] = Clearance in Sprague-Dawley rat at 30 mg/kg, po; format: ADME, organism-based; set-up: dose 30 mg/kg, route oral; details: in vivo
[11] = Clearance in Beagle dog at 3 mg/kg, po; format: ADME, organism-based, Canis lupus familiaris; set-up: dose 3 mg/kg, route oral; details: in vivo
Cytochrome P450 3A4 [12] = target: T2, Cytochrome P450 3A4; test: Inhibition of CYP3A4 in human liver microsome preincubated for 30 mins; format: ADME, microsomes; method in brief: as §2
[13] = Metabolic stability in human liver microsome assessed as compound remaining at 20 uM after 1 hr; format: ADME; details: liver microsomes, read-out: Stability
[14] = Intrinsic clearance in human liver microsome; format: ADME; details: liver microsomes
Method in brief: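 Compound (1 µM) was incubated at 37 °C with human liver microsomes (1 mg/mL) and an NADPH regenerating system in 125 mM phosphate buffer. Samples were quenched with acetonitrile at 2, 5, 10, 20, 45 and 75 min and parent loss was followed by HPLC-MS/MS. CLint was calculated from the initial elimination rate constant.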

[15] = Oral bioavailability in Beagle dog at 3 mg/kg; format: ADME, organism-based, Canis lupus familiaris; details: in vivo
Rattus norvegicus [16] = test: Antihypertensive activity in double transgenic rat hypertensive model assessed as time required to reduce blood pressure at 1 mg/kg, po; format: functional
Renin [17] = target: T3, Renin (Homo sapiens, UniProt P00797); test: Inhibition of human recombinant renin in presence of plasma by immunoassay; format: cell-free
T3 sequence (P00797 whole entry): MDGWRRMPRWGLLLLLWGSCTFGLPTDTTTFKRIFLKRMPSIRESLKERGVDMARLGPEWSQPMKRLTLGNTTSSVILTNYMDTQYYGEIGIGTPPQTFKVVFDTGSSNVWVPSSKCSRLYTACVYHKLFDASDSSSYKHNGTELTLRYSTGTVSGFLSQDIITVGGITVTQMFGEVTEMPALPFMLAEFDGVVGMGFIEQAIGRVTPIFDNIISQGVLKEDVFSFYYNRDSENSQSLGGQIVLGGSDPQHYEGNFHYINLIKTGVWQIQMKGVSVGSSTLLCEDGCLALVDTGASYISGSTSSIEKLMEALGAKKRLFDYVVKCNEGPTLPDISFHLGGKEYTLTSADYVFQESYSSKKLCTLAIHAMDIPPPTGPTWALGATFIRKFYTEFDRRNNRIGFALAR
Method in brief: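 Pooled frozen human citrate plasma was spiked with recombinant human renin (150 pg/mL final). Compounds at various concentrations in DMSO were added to a 7:1 mix of plasma and anti-AngI trapping antibody (final antiserum 1:50,000) in Tris/EDTA pH 7.2, then incubated 2 h at 37 °C. AngI was read by immunoassay and IC50 fitted. Values are the mean of at least two replicates.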

Renin [18] = target: T3, Renin; test: Inhibition of human recombinant renin in presence of pH 7.4 buffer
Method in brief: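 Recombinant human renin (3 pg/µL) in PBS pH 7.4 with 1 mM EDTA and 0.1% BSA, premixed with human tetradecapeptide (1–14) substrate and hydroxyquinoline sulfate. Compounds were diluted in DMSO and added, then incubated 3 h at 37 °C. AngI accumulation was measured by immunoassay. % inhibition was computed for each concentration and IC50 obtained by curve fitting. Values are the mean of at least two replicates.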

[19] = Half life in Beagle dog at 3 mg/kg, po; format: ADME, organism-based, Canis lupus familiaris; set-up: dose 3 mg/kg, route oral; details: in vivo
Rattus norvegicus [20] = test: Antihypertensive activity in double transgenic rat hypertensive model assessed as reduction in blood pressure at 3 mg/kg, po; format: functional
Rattus norvegicus [21] = test: Antihypertensive activity in double transgenic rat hypertensive model assessed as time required to reduce blood pressure at 3 mg/kg, po; format: functional

T1 sequence (P08684 whole entry): as the sequence (P08684 whole entry) above

Row | Structure (SMILES) | IC50 shift (CYP3A4 [1]) | also measured
1 | COCCc1ccc(Cl)c(CN(CC2CCC2)C(=O)[C@@H](CN)Cc2ccc(OCCOc3c(Cl)cc(C)cc3Cl)cc2)c1 | 130 | –
2 | COCCCc1ccc(Cl)c(CN(C(=O)[C@@H](CN)Cc2ccc(OCCOc3c(Cl)cc(C)cc3Cl)cc2)C2CC2)c1 | 110 | inhibition at 3 µM (CYP3A4 [2]): 7%; Vdss (Canis familiaris): 8.4 L/kg; remaining at 1 h, 50 µM [3]: 98%; IC50 (Cytochrome P450 3A4 [4]): 14000 nM; Ki (Cytochrome P450 3A4 [4]): 3200 nM; kinact (CYP3A4 [5]): 0.00157 s⁻¹; Activity (Rattus norvegicus [6]): 13 mmHg; Vdss (Rattus norvegicus [7]): 12 L/kg; half-life [8]: 6 h; bioavailability [9]: 41%; CL/F [10]: 35 mL/min/kg; CL/F [11]: 16 mL/min/kg; IC50 (Cytochrome P450 3A4 [12]): 120 nM; remaining at 1 h, 20 µM [13]: 94%; CLint scaled [14]: 15 mL/min/kg; bioavailability [15]: 32%; Time (Rattus norvegicus [16]): 24 h; IC50 (Renin [17]): 2.4 nM; IC50 (Renin [18]): 0.09 nM; half-life [19]: 17 h
3 | COCCc1ccc(Cl)c(CN(C(=O)[C@@H](CN)Cc2ccc(OCCOc3c(Cl)cc(C)cc3Cl)cc2)C2CC2)c1 | 110 | –
4 | Cc1cc(Cl)c(OCCOc2ccc(C[C@H](CN)C(=O)N(Cc3cc(CCCC#N)ccc3Cl)C3CC3)cc2)c(Cl)c1 | 120 | Activity (Rattus norvegicus [20]): 27 mmHg; Time (Rattus norvegicus [21]): 48 h
5 | CC(=O)N(C)Cc1ccc(Cl)c(CN(C(=O)[C@@H](CN)Cc2ccc(OCCOc3c(Cl)cc(C)cc3Cl)cc2)C2CC2)c1 | 35 | –
6 | Cc1cc(Cl)c(OCCOc2ccc(C[C@H](CN)C(=O)N(Cc3cc(CCS(C)(=O)=O)ccc3Cl)C3CC3)cc2)c(Cl)c1 | 50 | –
7 | COCCCc1cc(CN(C(=O)[C@@H](CN)Cc2ccc(OCCOc3c(Cl)cc(C)cc3Cl)cc2)C2CC2)c(Cl)cn1 | 90 | –
8 | COCCCc1cc(CN(C(=O)[C@@H](CN)Cc2ccc(OCCOc3c(Cl)cc(C)cc3Cl)cc2)C2CC2)c(Cl)c[n+]1[O-] | 70 | –
9 | COCCCc1cc(CN(C(=O)[C@@H](CN)Cc2ccc(OCCOc3c(Cl)cc(C)cc3Cl)cc2)C2CC2)c2ccccc2n1 | 120 | –
10 | Cc1cc(Cl)c(OCCOc2ccc(C[C@H](CN)C(=O)N(Cc3cc(CCCC#N)cc4cccnc34)C3CC3)cc2)c(Cl)c1 | 140 | –
11 | COCCc1ccc(Cl)c(CN(C(=O)[C@H](Cc2ccc(OCCOc3c(Cl)cc(C)cc3Cl)cc2)[C@H](C)N)C2CC2)c1 | 60 | –
12 | COCCc1ccc(Cl)c(CN(C(=O)[C@H](Cc2ccc(OCCOc3c(Cl)cc(C)cc3Cl)cc2)C(N)=O)C2CC2)c1 | 55 | –
13 | COCCc1ccc(Cl)c(CN(C(=O)CCc2ccc(OCCOc3c(Cl)cc(C)cc3Cl)cc2)C2CC2)c1 | 40 | –
14 | COCCc1ccc(Cl)c(CN(C)C(=O)[C@@H](CN)Cc2ccc(OCCOc3c(Cl)cc(C)cc3Cl)cc2)c1 | 40 | –
15 | COCCc1ccc(Cl)c(CN(C(=O)[C@@H](CN)Cc2ccc(OCCOc3c(Cl)cc(C)cc3Cl)cc2)C2CCC2)c1 | 180 | –
16 | COCCc1ccc(Cl)c(CN(CC2CC2)C(=O)[C@@H](CN)Cc2ccc(OCCOc3c(Cl)cc(C)cc3Cl)cc2)c1 | 100 | –
17 | COCCc1ccc(Cl)c(CN(C(=O)[C@@H](CN)Cc2ccccc2)C2CC2)c1 | 120 | –
18 | COCCc1ccc(Cl)c(CN(C(=O)[C@@H](CN)Cc2ccc(CCOc3c(Cl)cc(C)cc3Cl)cc2)C2CC2)c1 | 60 | –
19 | COCCc1ccc(Cl)c(CN(C[C@@H](CN)Cc2ccc(OCCOc3c(Cl)cc(C)cc3Cl)cc2)C2CC2)c1 | 5.8 | –
20 | COCCc1ccc(Cl)c(C[C@H](C[C@@H](CN)Cc2ccc(OCCOc3c(Cl)cc(C)cc3Cl)cc2)C2CC2)c1 | 3.5 | –
21 | COCCc1ccc(Cl)c(C[C@@H](C[C@@H](CN)Cc2ccc(OCCOc3c(Cl)cc(C)cc3Cl)cc2)C2CC2)c1 | 1.7 | –
22 | COCCCc1cc(CN(C(=O)[C@@H](CN)Cc2ccc(OCCOc3c(Cl)cc(C)cc3Cl)cc2)C2CC2)cc(OCCOC)c1 | 1.5 | –
23 | COCCCc1cc(CN(C(=O)[C@@H](CN)Cc2ccc(OCCOc3c(Cl)cc(C)cc3Cl)cc2)C2CC2)cc(OCCN2CCOCC2)c1 | < 1 | –
